pIC50: −log10 of the molar value. ≈ marks a conversion by molar mass, not a printed value.
How the values were obtained:
DU-145 = test: Growth inhibition of human DU145 cells after 48 hrs by sulforhodamine B assay; assay type: functional; settings: DU-145, 48 h
In short: (§1)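 NCI sulforhodamine B assay. Cells were seeded in 5% FBS/RPMI-1640 and incubated 24 h. Serial compound dilutions were then added for 48 h. Cells were fixed with trichloroacetic acid, stained with SRB and read by microplate reader. GI50 is the concentration giving 50% reduction in net protein increase, calculated from optical density data.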

BXPC-3 = test: Growth inhibition of human BxPC3 cells after 48 hrs by sulforhodamine B assay; assay type: functional; settings: BXPC-3, 48 h; in short: as §1
NCI-H460 = test: Growth inhibition of human NCI-H460 cells after 48 hrs by sulforhodamine B assay; assay type: functional; settings: NCI-H460, 48 h; in short: as §1
MCF7 = test: Growth inhibition of human MCF7 cells after 48 hrs by sulforhodamine B assay; assay type: functional; settings: MCF7, 48 h; in short: as §1
KM-20L2 = test: Growth inhibition of human KM20L2 cells after 48 hrs by sulforhodamine B assay; assay type: functional; settings: KM-20L2, 48 h; in short: as §1
SF-268 = test: Growth inhibition of human SF268 cells after 48 hrs by sulforhodamine B assay; assay type: functional; settings: SF-268, 48 h; in short: as §1
P388 = test: Growth inhibition of mouse P388 cells after 48 hrs by Z1 Beckman/Coulter particle counter analysis; assay type: functional; settings: P388, 48 h, read-out: ED50 (the source's name)
In short: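 Mouse P388 leukemia cells were incubated 24 h in 10% horse serum/Fisher medium, then exposed 48 h to serial compound dilutions. ED50 was calculated from cell counts on a Coulter Z1 particle counter.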

Neisseria gonorrhoeae = test: Antibacterial activity against Neisseria gonorrhoeae ATCC 49226 by broth microdilution method; assay type: functional
In short: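 Broth microdilution followed NCCLS standard methods. Compounds were reconstituted in sterile DMSO and diluted in the appropriate medium immediately before testing. MIC was taken as the lowest concentration giving no visible growth (optically clear). Assays were repeated on separate days.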

[1] = Solubility of the compound in water; assay type: physicochemical
In short: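 Solubility expressed as amount dissolving in 1 mL H₂O at 25 °C.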

HUVEC [2] = test: Antiangiogenic activity in HUVEC assessed as cell growth inhibition after 48 hrs by sulforhodamine B assay; assay type: functional, cell-based; settings: Homo sapiens
In short: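 HUVECs were grown in EGM-2 medium and tested with the standard SRB growth assay following NCI Developmental Therapeutics Program Matrigel antiangiogenesis protocols. IC50 (concentration causing 50% inhibition) was calculated from plotted data.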

HUVEC [3] = test: Antiangiogenic activity in HUVEC assessed as cell growth at 0.0001 ug/ml after 24 hrs by sulforhodamine B assay relative to control; assay type: functional, Homo sapiens
HUVEC [4] = test: Antiangiogenic activity in HUVEC assessed as reduction of number of junctions at 0.001 ug/ml after 24 hrs by matrigel assay relative to control; assay type: functional, Homo sapiens; parameters: scale not given: the % may be the effect or the level left
In short: (§2)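 Commercial HUVECs grown in EGM-2 were seeded at 2 × 10⁵ cells/mL onto Matrigel, which had been polymerized 15 min at rt and then 30 min at 37 °C, per NCI DTP protocol. Compound was added and cells were incubated 24 h, then imaged by inverted microscopy. Cord length and junction number were scored against untreated control on a scale from − (none) to +++ (same as control), with ++ = 50% of control.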

HUVEC [5] = test: Antiangiogenic activity in HUVEC assessed as cell growth at 0.00001 ug/ml after 24 hrs by sulforhodamine B assay relative to control; assay type: functional; settings: Homo sapiens, read-out: Activity
SW-1736 = test: Growth inhibition of human SW1736 cells after 48 hrs by sulforhodamine B assay; assay type: functional; settings: SW-1736, 48 h
HUVEC [6] = test: Antiangiogenic activity in HUVEC assessed as cell growth at 0.01 ug/ml after 24 hrs by sulforhodamine B assay relative to control; assay type: functional, Homo sapiens
HUVEC [7] = test: Antiangiogenic activity in HUVEC assessed as reduction of cord length at 0.001 ug/ml after 24 hrs by matrigel assay relative to control; assay type: functional, Homo sapiens; parameters: scale not given: the % may be the effect or the level left; in short: as §2
[8] = Growth inhibition of human KAT4 cells after 48 hrs by sulforhodamine B assay; assay type: functional; settings: KAT-4, 48 h
HUVEC [9] = test: Antiangiogenic activity in HUVEC assessed as cell growth at 0.001 ug/ml after 24 hrs by sulforhodamine B assay relative to control; assay type: functional, Homo sapiens
[10] = Inhibition of purified tubulin assembly after 20 mins
In short: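 Purified tubulin at 10 μM in 0.8 M monosodium glutamate (pH 6.6), 0.4 mM GTP and 4% (v/v) DMSO, with varying compound concentrations. Extent of assembly was measured after 20 min at 30 °C.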

HUVEC [11] = test: Antiangiogenic activity in HUVEC assessed as cell growth at 0.1 ug/ml after 24 hrs by sulforhodamine B assay relative to control; assay type: functional, Homo sapiens; settings: Homo sapiens, HUVEC, 24 h; read-out: Activity

| SMILES | GI50 (DU-145) | GI50 (BXPC-3) | GI50 (NCI-H460) | GI50 (MCF7) | GI50 (KM-20L2) | GI50 (SF-268) | EC50 (P388) | MIC (Neisseria gonorrhoeae) | further results |
| --- | --- | --- | --- | --- | --- | --- | --- | --- | --- |
| COc1ccc(/C=C\c2cc(O)c(OC)c(OC)c2)cc1O | 0.0043 µg/mL (≈ 0.0142 µM) | 2.3 µg/mL (≈ 7.61 µM) | 0.19 µg/mL (≈ 0.628 µM) | 0.49 µg/mL (≈ 1.62 µM) | 1.2 µg/mL (≈ 3.97 µM) | 0.0083 µg/mL (≈ 0.0275 µM) | 0.26 µg/mL (≈ 0.86 µM) | – | – |
| C1CCNCC1.C1CCNCC1.COc1ccc(/C=C\c2cc(I)c(OC)c(I)c2)cc1OP(=O)(O)O | 0.025 µg/mL | 0.33 µg/mL | 0.025 µg/mL | 0.07 µg/mL | > 1 µg/mL | 0.041 µg/mL | 0.011 µg/mL | < 0.5 µg/mL | – |
| COc1ccc(/C=C\c2cc(I)c(OC)c(OC)c2)cc1OP(=O)([O-])[O-].[Li+].[Li+] | 0.0043 µg/mL | 0.49 µg/mL | 0.0039 µg/mL | 0.0038 µg/mL | – | 0.004 µg/mL | 0.017 µg/mL | – | solubility ([1]; buffer): >= 2.4 mg/ml |
| COc1ccc(/C=C\c2cc(I)c(OC)c(OC)c2)cc1OP(=O)([O-])[O-].[K+].[K+] | 0.0038 µg/mL | 0.381 µg/mL | 0.0043 µg/mL | 0.0064 µg/mL | 0.41 µg/mL | 0.0057 µg/mL | 0.0021 µg/mL | – | solubility ([1]; buffer): 14000 µg/mL; IC50 (HUVEC [2]): 0.00025 µg/mL; Activity (HUVEC [3]): 77%; Activity (HUVEC [4]): 75%; growth at 10 pg/mL (HUVEC [5]): 95%; GI50 (SW-1736): > 10 µg/mL; Activity (HUVEC [6]): 1%; Activity (HUVEC [7]): 50%; GI50 [8]: 0.37 µg/mL; growth at 0.001 µg/mL (HUVEC [9]; Homo sapiens, HUVEC, 24 h, read-out: Activity): 10% |
| COc1ccc(/C=C/c2cc(I)c(OC)c(OC)c2)cc1O [DIIODOCOMBSTATIN] | 0.27 µg/mL (≈ 0.655 µM) | 2.7 µg/mL (≈ 6.55 µM) | 0.21 µg/mL (≈ 0.509 µM) | 0.18 µg/mL (≈ 0.437 µM) | 1.7 µg/mL (≈ 4.12 µM) | 0.55 µg/mL (≈ 1.33 µM) | 0.189 µg/mL (≈ 0.458 µM) | – | – |
| C1COCCN1.C1COCCN1.COc1ccc(/C=C\c2cc(I)c(OC)c(I)c2)cc1OP(=O)(O)O | 0.028 µg/mL | 0.35 µg/mL | 0.033 µg/mL | 0.066 µg/mL | > 1 µg/mL | 0.054 µg/mL | 0.014 µg/mL | < 0.5 µg/mL | – |
| COc1ccc(/C=C\c2cc(I)c(OC)c(OC)c2)cc1OP(=O)([O-])[O-].[Na+].[Na+] | 0.011 µg/mL | 0.469 µg/mL | 0.017 µg/mL | 0.018 µg/mL | > 1 µg/mL | 0.018 µg/mL | 0.002 µg/mL | – | solubility ([1]; buffer): 2000 µg/mL; pIC50 [10]: < 4.40; IC50 (HUVEC [2]): 0.00035 µg/mL; Activity (HUVEC [3]): 104%; growth at 0.1 µg/mL (HUVEC [11]): 7%; Activity (HUVEC [6]): 14%; Activity (HUVEC [9]): 5% |
| COc1ccc(/C=C\c2cc(I)c(OC)c(OC)c2)cc1OP(=O)(O)O.OCN(CO)CO.OCN(CO)CO | 0.0047 µg/mL | 0.37 µg/mL | 0.004 µg/mL | 0.0048 µg/mL | 0.4 µg/mL | 0.0043 µg/mL | 0.0029 µg/mL | 32 µg/mL | – |
| COC(=O)[C@@H](N)Cc1c[nH]c2ccccc12.COC(=O)[C@@H](N)Cc1c[nH]c2ccccc12.COc1ccc(/C=C\c2cc(I)c(OC)c(I)c2)cc1OP(=O)(O)O | 0.026 µg/mL | 0.37 µg/mL | 0.033 µg/mL | 0.22 µg/mL | > 1 µg/mL | 0.086 µg/mL | 0.017 µg/mL | < 0.5 µg/mL | – |
| COC(=O)CN.COC(=O)CN.COc1ccc(/C=C\c2cc(I)c(OC)c(OC)c2)cc1OP(=O)(O)O | 0.0021 µg/mL | 0.16 µg/mL | 0.0031 µg/mL | 0.0044 µg/mL | 0.32 µg/mL | 0.0033 µg/mL | 0.0026 µg/mL | – | solubility ([1]; water, read-out: solubility): ≥ 2000 µg/mL |
| COc1ccc(/C=C\c2cc(F)c(OC)c(OC)c2)cc1O [FLUORCOMBSTATIN] | 0.0019 µg/mL (≈ 0.00624 µM) | – | 0.0032 µg/mL (≈ 0.0105 µM) | 0.0027 µg/mL (≈ 0.00887 µM) | > 1 µg/mL | 0.0016 µg/mL (≈ 0.00526 µM) | 0.002 µg/mL (≈ 0.00657 µM) | – | – |
| COC(=O)CN.COC(=O)CN.COc1ccc(/C=C\c2cc(I)c(OC)c(I)c2)cc1OP(=O)(O)O | 0.023 µg/mL | 0.36 µg/mL | 0.03 µg/mL | 0.1 µg/mL | > 1 µg/mL | 0.054 µg/mL | 0.011 µg/mL | < 0.5 µg/mL | – |
| C1COCCN1.C1COCCN1.COc1ccc(/C=C\c2cc(I)c(OC)c(OC)c2)cc1OP(=O)(O)O | 0.0026 µg/mL | 0.21 µg/mL | 0.0036 µg/mL | 0.0047 µg/mL | 0.24 µg/mL | 0.0037 µg/mL | 0.0032 µg/mL | 16 µg/mL | – |
| COc1ccc(/C=C/c2cc(I)c(OC)c(I)c2)cc1O | 5.8 µg/mL (≈ 11.4 µM) | 3 µg/mL (≈ 5.9 µM) | 3.4 µg/mL (≈ 6.69 µM) | 0.94 µg/mL (≈ 1.85 µM) | > 10 µg/mL | 3.3 µg/mL (≈ 6.49 µM) | > 10 µg/mL | – | – |
| COc1ccc(/C=C\c2cc(OC)c(OC)c(OC)c2)cc1OP(=O)([O-])[O-].[Na+].[Na+] [FOSBRETABULIN DISODIUM] | 0.0072 µg/mL | 0.23 µg/mL | 0.029 µg/mL | – | 0.034 µg/mL | 0.036 µg/mL | 0.0004 µg/mL | – | pIC50 [10]: < 4.40 |
| C1CCNCC1.C1CCNCC1.COc1ccc(/C=C\c2cc(I)c(OC)c(OC)c2)cc1OP(=O)(O)O | 0.0029 µg/mL | 0.32 µg/mL | 0.0036 µg/mL | 0.0065 µg/mL | 0.51 µg/mL | 0.0044 µg/mL | 0.0026 µg/mL | – | solubility ([1]; water, read-out: solubility): ≥ 4000 µg/mL |
| COc1ccc(/C=C\c2cc(I)c(OC)c(I)c2)cc1OP(=O)([O-])[O-].[Li+].[Li+] | 0.032 µg/mL | 0.37 µg/mL | 0.05 µg/mL | – | – | 0.05 µg/mL | 0.021 µg/mL | < 0.5 µg/mL | solubility ([1]; buffer): >= 4 mg/ml |
| COC(=O)[C@@H](N)Cc1c[nH]c2ccccc12.COC(=O)[C@@H](N)Cc1c[nH]c2ccccc12.COc1ccc(/C=C\c2cc(I)c(OC)c(OC)c2)cc1OP(=O)(O)O | 0.003 µg/mL | 0.26 µg/mL | 0.0034 µg/mL | 0.035 µg/mL | 0.59 µg/mL | 0.0097 µg/mL | 0.0022 µg/mL | 4 µg/mL | – |
| COc1ccc(/C=C\c2cc(I)c(OC)c(I)c2)cc1OP(=O)(O)O.OCN(CO)CO.OCN(CO)CO | 0.021 µg/mL | 0.33 µg/mL | 0.025 µg/mL | 0.047 µg/mL | 0.94 µg/mL | 0.04 µg/mL | 0.026 µg/mL | < 0.5 µg/mL | – |

— ChEMBL document CHEMBL2021780, “Antineoplastic agents. 548. Synthesis of iodo- and diiodocombstatin phosphate prodrugs” (J Nat Prod, 2012)
